Results: ChEMBL document CHEMBL1145427, “Quick assembly of 1,4-diphenyltriazoles as probes targeting beta-amyloid aggregates in Alzheimer's disease” (J Med Chem, 2007)

Experiments:
[1] = Displacement of [125I]IMPY from beta amyloid protein plaques in Alzheimer's disease patient brain; design: species or system Homo sapiens
Procedure, shortened: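 Competition binding to pooled gray-matter homogenates from four AD brains (approximately 100 mg wet tissue/mL in PBS pH 7.4; 20–50 μg per tube). [125I]2 at 0.04–0.06 nM; inhibitors 10^-5–10^-10 M in PBS with 0.1% BSA; final volume 1 mL. Nonspecific binding with 600 nM 2. Incubated 37 °C, 2 h; GF/B filtration, gamma counting. Ki from nonlinear regression.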

[2] = tested on: Heart; experiment: Biodistribution in ICR mouse heart at 5 to 10 uCi, iv after 2 mins; format: ADME, organism-based; settings: in vivo
Procedure, shortened: (§1)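 Male ICR mice (22–25 g) under isoflurane anesthesia; [125I] or [18F] tracer (5–10 μCi) in 0.15 mL of 0.1% bovine serum albumin solution injected into the tail vein. Groups of n = 3 per time point, killed by cervical dislocation. Organs removed, weighed and gamma-counted against diluted aliquots of injected dose, giving % dose/organ and % ID/g. Total blood activity assumed as 7% of body weight.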

[3] = tested on: Spleen; experiment: Biodistribution in ICR mouse spleen at 5 to 10 uCi, iv after 2 mins; format: ADME, organism-based; settings: in vivo; procedure, shortened: as §1
[4] = tested on: Thyroid gland; experiment: Biodistribution in ICR mouse thyroid at 5 to 10 uCi, iv after 1 hr; format: ADME, organism-based; settings: in vivo; procedure, shortened: as §1
[5] = tested on: Spleen; experiment: Biodistribution in ICR mouse spleen at 5 to 10 uCi, iv after 30 mins; format: ADME, organism-based; settings: in vivo, 0.5 h; procedure, shortened: as §1
[6] = tested on: Heart; experiment: Biodistribution in ICR mouse heart at 5 to 10 uCi, iv after 1 hr; format: ADME, organism-based; settings: in vivo; procedure, shortened: as §1
[7] = tested on: Zone of skin; experiment: Biodistribution in ICR mouse skin at 5 to 10 uCi, iv after 2 hrs; format: ADME, organism-based; settings: in vivo; procedure, shortened: as §1
[8] = tested on: Heart; experiment: Biodistribution in ICR mouse heart at 5 to 10 uCi, iv after 30 mins; format: ADME, organism-based; settings: in vivo, 0.5 h; procedure, shortened: as §1
[9] = tested on: Thyroid gland; experiment: Biodistribution in ICR mouse thyroid at 5 to 10 uCi, iv after 30 mins; format: ADME, organism-based; settings: in vivo, 0.5 h; procedure, shortened: as §1
[10] = tested on: Liver; experiment: Biodistribution in ICR mouse liver at 5 to 10 uCi, iv after 1 hr; format: ADME, organism-based; settings: in vivo; procedure, shortened: as §1
[11] = tested on: Brain; experiment: Biodistribution in ICR mouse brain at 5 to 10 uCi, iv after 2 mins; format: ADME, organism-based; settings: in vivo; procedure, shortened: as §1
[12] = tested on: Thyroid gland; experiment: Biodistribution in ICR mouse thyroid at 5 to 10 uCi, iv after 2 mins; format: ADME, organism-based; settings: in vivo; procedure, shortened: as §1
[13] = tested on: Lung; experiment: Biodistribution in ICR mouse lung at 5 to 10 uCi, iv after 2 mins; format: ADME, organism-based; settings: in vivo; procedure, shortened: as §1
[14] = tested on: Heart; experiment: Biodistribution in ICR mouse heart at 5 to 10 uCi, iv after 2 hrs; format: ADME, organism-based; settings: in vivo; procedure, shortened: as §1
[15] = tested on: Lung; experiment: Biodistribution in ICR mouse lung at 5 to 10 uCi, iv after 1 hr; format: ADME, organism-based; settings: in vivo; procedure, shortened: as §1
[16] = tested on: Kidney; experiment: Biodistribution in ICR mouse kidney at 5 to 10 uCi, iv after 2 hrs; format: ADME, organism-based; settings: in vivo; procedure, shortened: as §1
[17] = tested on: Blood; experiment: Biodistribution in ICR mouse blood at 5 to 10 uCi, iv after 30 mins; format: ADME, organism-based; settings: in vivo, 0.5 h; procedure, shortened: as §1
[18] = tested on: Muscle tissue; experiment: Biodistribution in ICR mouse muscle at 5 to 10 uCi, iv after 2 mins; format: ADME, organism-based; settings: in vivo; procedure, shortened: as §1
[19] = tested on: Liver; experiment: Biodistribution in ICR mouse liver at 5 to 10 uCi, iv after 2 mins; format: ADME, organism-based; settings: in vivo; procedure, shortened: as §1
[20] = tested on: Lung; experiment: Biodistribution in ICR mouse lung at 5 to 10 uCi, iv after 2 hrs; format: ADME, organism-based; settings: in vivo; procedure, shortened: as §1
[21] = tested on: Muscle tissue; experiment: Biodistribution in ICR mouse muscle at 5 to 10 uCi, iv after 30 mins; format: ADME, organism-based; settings: in vivo, 0.5 h; procedure, shortened: as §1
[22] = tested on: Kidney; experiment: Biodistribution in ICR mouse kidney at 5 to 10 uCi, iv after 1 hr; format: ADME, organism-based; settings: in vivo; procedure, shortened: as §1
[23] = tested on: Zone of skin; experiment: Biodistribution in ICR mouse skin at 5 to 10 uCi, iv after 2 mins; format: ADME, organism-based; settings: in vivo; procedure, shortened: as §1
[24] = Partition coefficient, log P of the compound; format: physicochemical; settings: octanol/water
Procedure, shortened: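 [125I] or [18F] tracer mixed with 3 g each of 1-octanol and 0.1 M phosphate buffer pH 7.4. Vortexed 3 min at room temperature, then centrifuged 5 min. Two 0.5 g samples from each layer counted; PC is the ratio of cpm/g in octanol to cpm/g in buffer. The octanol layer was repartitioned until values were consistent.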

[25] = tested on: Lung; experiment: Biodistribution in ICR mouse lung at 5 to 10 uCi, iv after 30 mins; format: ADME, organism-based; settings: in vivo, 0.5 h; procedure, shortened: as §1
[26] = tested on: Kidney; experiment: Biodistribution in ICR mouse kidney at 5 to 10 uCi, iv after 30 mins; format: ADME, organism-based; settings: in vivo, 0.5 h; procedure, shortened: as §1
[27] = tested on: Spleen; experiment: Biodistribution in ICR mouse spleen at 5 to 10 uCi, iv after 1 hr; format: ADME, organism-based; settings: in vivo; procedure, shortened: as §1
[28] = tested on: Blood; experiment: Biodistribution in ICR mouse blood at 5 to 10 uCi, iv after 2 mins; format: ADME, organism-based; settings: in vivo; procedure, shortened: as §1
[29] = tested on: Brain; experiment: Biodistribution in ICR mouse brain at 5 to 10 uCi, iv after 1 hr; format: ADME, organism-based; settings: in vivo; procedure, shortened: as §1
[30] = tested on: Blood; experiment: Biodistribution in ICR mouse blood at 5 to 10 uCi, iv after 1 hr; format: ADME, organism-based; settings: in vivo; procedure, shortened: as §1
[31] = tested on: Liver; experiment: Biodistribution in ICR mouse liver at 5 to 10 uCi, iv after 2 hrs; format: ADME, organism-based; settings: in vivo; procedure, shortened: as §1
[32] = tested on: Kidney; experiment: Biodistribution in ICR mouse kidney at 5 to 10 uCi, iv after 2 mins; format: ADME, organism-based; settings: in vivo; procedure, shortened: as §1
[33] = tested on: Spleen; experiment: Biodistribution in ICR mouse spleen at 5 to 10 uCi, iv after 2 hrs; format: ADME, organism-based; settings: in vivo; procedure, shortened: as §1
[34] = tested on: Liver; experiment: Biodistribution in ICR mouse liver at 5 to 10 uCi, iv after 30 mins; format: ADME, organism-based; settings: in vivo, 0.5 h; procedure, shortened: as §1
[35] = tested on: Blood; experiment: Biodistribution in ICR mouse blood at 5 to 10 uCi, iv after 2 hrs; format: ADME, organism-based; settings: in vivo; procedure, shortened: as §1
[36] = tested on: Brain; experiment: Biodistribution in ICR mouse brain at 5 to 10 uCi, iv after 2 hrs; format: ADME, organism-based; settings: in vivo; procedure, shortened: as §1
[37] = tested on: Muscle tissue; experiment: Biodistribution in ICR mouse muscle at 5 to 10 uCi, iv after 1 hr; format: ADME, organism-based; settings: in vivo; procedure, shortened: as §1
[38] = tested on: Zone of skin; experiment: Biodistribution in ICR mouse skin at 5 to 10 uCi, iv after 30 mins; format: ADME, organism-based; settings: in vivo, 0.5 h; procedure, shortened: as §1
[39] = tested on: Muscle tissue; experiment: Biodistribution in ICR mouse muscle at 5 to 10 uCi, iv after 2 hrs; format: ADME, organism-based; settings: in vivo; procedure, shortened: as §1
[40] = tested on: Brain; experiment: Biodistribution in ICR mouse brain at 5 to 10 uCi, iv after 30 mins; format: ADME, organism-based; settings: in vivo, 0.5 h; procedure, shortened: as §1
[41] = tested on: Zone of skin; experiment: Biodistribution in ICR mouse skin at 5 to 10 uCi, iv after 1 hr; format: ADME, organism-based; settings: in vivo; procedure, shortened: as §1

Structure (SMILES): CN(C)c1ccc(-c2cn(-c3ccc(OCCCO)cc3)nn2)cc1
- Ki [1]: 75 nM

Structure (SMILES): CN(C)c1ccc(-c2cn(-c3ccc(OCCOCCOCCF)cc3)nn2)cc1
- Ki [1]: 8.4 nM

Structure (SMILES): CN(C)c1ccc(-c2cn(-c3ccc(OCC[18F])cc3)nn2)cc1
- Drug uptake [2]: 4.25 % ID/g
- Drug uptake [3]: 4.04 % ID/g
- Drug uptake [4]: 3.25 % ID/g
- Drug uptake [5]: 2.21 % ID/g
- Drug uptake [6]: 2.02 % ID/g
- Drug uptake [7]: 1.42 % ID/g
- Drug uptake [8]: 2.28 % ID/g
- Drug uptake [9]: 1.89 % ID/g
- Drug uptake [10]: 3.52 % ID/g
- Drug uptake [11]: 5.92 % ID/g
- Drug uptake [12]: 1.41 % ID/g
- Drug uptake [13]: 5.68 % ID/g
- Drug uptake [14]: 1.83 % ID/g
- Drug uptake [15]: 2.03 % ID/g
- Drug uptake [16]: 2.01 % ID/g
- Drug uptake [17]: 2.65 % ID/g
- Drug uptake [18]: 0.73 % ID/g
- Drug uptake [19]: 11.6 % ID/g
- Drug uptake [20]: 1.79 % ID/g
- Drug uptake [21]: 1.51 % ID/g
- Drug uptake [22]: 2.44 % ID/g
- Drug uptake [23]: 0.51 % ID/g
- logP [24]: 2.7
- Drug uptake [25]: 2.72 % ID/g
- Drug uptake [26]: 3.35 % ID/g
- Drug uptake [27]: 1.66 % ID/g
- Drug uptake [28]: 2.63 % ID/g
- Drug uptake [29]: 2.34 % ID/g
- Drug uptake [30]: 2.45 % ID/g
- Drug uptake [31]: 2.69 % ID/g
- Drug uptake [32]: 6.94 % ID/g
- Drug uptake [33]: 1.43 % ID/g
- Drug uptake [34]: 5.54 % ID/g
- Drug uptake [35]: 2.3 % ID/g
- Drug uptake [36]: 2.08 % ID/g
- Drug uptake [37]: 1.33 % ID/g
- Drug uptake [38]: 1.82 % ID/g
- Drug uptake [39]: 1.11 % ID/g
- Drug uptake [40]: 2.53 % ID/g
- Drug uptake [41]: 1.72 % ID/g

Structure (SMILES): CNc1ccc(-c2cn(-c3ccc(OCCOCCOCCF)cc3)nn2)cc1
- Ki [1]: 30 nM

Structure (SMILES): CN(C)c1ccc(-c2cn(-c3ccc(OCCCF)cc3)nn2)cc1
- Ki [1]: 6.2 nM

Structure (SMILES): CN(C)c1ccc(-c2cn(-c3ccc(OCCF)cc3)nn2)cc1
- Ki [1]: 5 nM
